Rows were chosen to be rich in hits. Some 1.8% of all compounds tested hit in one or more screens of this group.
NR2E3 ag-1: agonists of human NR2E3 nuclear receptor; Q9Y5X4; CHO-S Gal4-NCOR/VP16-NR2E3 two-hybrid, luciferase; inhibition of corepressor binding, % at 3.98 µM; actives 0.35% (n = 360,000); AID 602229;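 active = inhibition above the mean of all tested compounds plus 3 SD, cut at about 70% in these data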;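 also: higher means lower luciferase signal from less NR2E3 corepressor binding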
Target sequence (Q9Y5X4 whole entry, looked up, the tested form may be a part): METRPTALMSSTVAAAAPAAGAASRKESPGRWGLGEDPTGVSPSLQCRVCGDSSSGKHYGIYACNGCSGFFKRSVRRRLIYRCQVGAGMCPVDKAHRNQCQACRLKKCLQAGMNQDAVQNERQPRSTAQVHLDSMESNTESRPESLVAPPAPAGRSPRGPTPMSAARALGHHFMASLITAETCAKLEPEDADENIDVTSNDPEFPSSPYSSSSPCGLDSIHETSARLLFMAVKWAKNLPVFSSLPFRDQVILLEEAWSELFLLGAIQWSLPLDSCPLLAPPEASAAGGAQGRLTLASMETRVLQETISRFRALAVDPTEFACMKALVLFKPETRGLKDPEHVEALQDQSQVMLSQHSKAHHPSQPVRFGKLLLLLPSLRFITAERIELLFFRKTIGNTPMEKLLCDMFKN
Gli-Sufu block: Gli-Sufu pathway antagonism. inhibition, % at 5 µM. actives 0.74% (n = 340,000). Sufu-KO-LIGHT fibroblasts, Gli luciferase reporter luminescence. AID 588413;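 active = inhibition above about 55%, limit read from the data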
697 NFkB inh: inhibitors of the PMA/ionomycin-induced NF-kB reporter in 697 B cells. 697 B-cell NF-kB luciferase reporter, 16 h. inhibition, % at 4 µM. actives 0.33% (n = 330,000). AID 435022; in the data active = inhibition above about 35%
NR2E3 ag-2: agonists of human nuclear receptor NR2E3; actives 0.12% (n = 320,000); GST-NR2E3/biotin-RetCOR TR-FRET, 1536-well; inhibition of corepressor binding, % at 4.78 µM; AID 2300;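 active = percent inhibition above the cutoff of mean plus 3 SD of all tested compounds, set per screening campaign, cut at about 20% in these data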
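Material: NR2E3–RetCOR corepressor complex / Incubation: Compound–protein incubation for 5 h at 4 °C / Dosing: compound at 4.8 µM, single dose / Detection: time-resolved FRET / Benchmarks: high control biotin, low control 0.6% DMSO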
GalR3 antag: antagonists of human GalR3. inhibition, % at 3 µM. actives 0.44% (n = 360,000). HEK293 GalR3-CNG cAMP membrane potential fluorescence; galR3 body fused to GalR1 C-terminus;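 active = inhibition above the screen-wide average plus 3 SD, cut at about 13% in these data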;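 also: forskolin and galanin both at EC90 stimulate the cells; cAMP rise reported by CNG channel membrane potential dye signal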
Jurkat NFkB inh: lowers PMA/ionomycin-induced NF-kB signal in Jurkat cells | PMA/ionomycin-induced NF-kB luciferase reporter, luminescence | inhibition, % at 4 µM | actives 0.53% (n = 330,000) | AID 435003; in the data active = inhibition above about 50%
Jurkat NFkB conf: inhibitors of the PMA/ionomycin-induced NF-kB reporter in Jurkat cells, retest; actives 27% (n = 2,700); shares compounds with Jurkat NFkB inh; Jurkat NF-kB luciferase, 16 h; inhibition, % at 4 µM;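 active = inhibition reaching about 45% at 4 µM in either replicate, limit read from the data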
697 NFkB conf: lowers PMA/ionomycin-induced NF-kB signal in 697 B cells; AID 449746; actives 35% (n = 2,000); shares compounds with 697 NFkB inh; inhibition, % at 4 µM; 697 B-cell NF-kB luciferase, 16 h; in the data active = inhibition mostly above about 28%, no sharp cut-off; inactive = mostly below about 22%
Hits are given with their value; . = inactive; / = no result shown.

SMILES	NR2E3 ag-1	Gli-Sufu block	697 NFkB inh	NR2E3 ag-2	GalR3 antag	Jurkat NFkB inh	Jurkat NFkB conf	697 NFkB conf
Cc1ccc(-n2ccnc2SCC(=O)c2c(N)n(C3CC3)c(=O)[nH]c2=O)cc1C	.	.	.	.	.	.	/	/
CC(C)C[C@H]1COc2c(Cl)cccc2S(=O)(=O)N1Cc1cccc(Cl)c1	/	/	/	/	.	/	/	/
COc1ccc(C2CC(=O)C(c3ccc(C(C)=O)cc3)=CN2Cc2ccccc2)cc1 (configuration not stated)	/	/	/	/	.	/	/	/
O=C(Nc1ncc(Cc2ccccc2)s1)c1cccs1	.	.	.	.	.	.	.	.
COC(=O)c1cn[nH]c1NC(=S)Nc1ccc(Cl)c(Cl)c1	.	.	.	.	.	.	.	.
Cc1ccc(-c2nc(Nc3ccccc3)n[nH]2)cc1	.	.	.	.	.	.	.	.
COc1ccc(N/C=C/C(=O)c2ccccc2)cc1	.	.	.	.	.	.	/	.
CC1CCN(S(=O)(=O)c2ccc(NC(=O)c3cccs3)cc2)CC1	.	.	.	.	.	.	/	/
O=[N+]([O-])c1ccccc1/C=C/c1ccc2ccccc2n1	.	.	.	.	.	.	.	/
Cc1cccc(/C=N/Nc2nncc3ccccc23)c1	.	.	.	.	.	.	.	/
O=C(Nc1cccc(C(=O)O)c1)Nc1ccc2c(c1)OCO2	.	.	70.5	.	.	87.9	68.9	69.3
CCNC(=O)N1CCN(c2ccc(N3CCN(Cc4ccccc4)[C@H](C)C3)c(C)c2)[C@H](C)C1	/	/	/	/	.	/	/	/
CCCOc1ccc(-c2cc3onc(-c4ccccc4)c3c(=O)n2C)cc1	.	.	.	/	.	.	/	.
N#Cc1cc2cc3c(cc2nc1SCC(=O)N1CCCC1)OCCO3	.	.	.	.	/	.	.	/
c1ccc2c(c1)OCC(CNCC1COc3ccccc3O1)O2 (configuration not stated)	.	.	.	.	.	.	/	/
Nc1c(-c2ccc(Cl)cc2)cnc2c(-c3ccccc3)cnn12	.	.	.	.	.	.	.	.
O=C(Nc1ccc2c(c1)CCC2)Nc1ccccc1F	.	/	.	.	.	.	.	.
CCN(CC)c1ccc(C(=O)Nc2cccc(F)c2)cc1	.	.	.	.	.	.	.	.
CN1NC(=O)c2ccccc2NC1=S	/	/	/	/	.	/	/	/
COc1cccc(-c2nc(-c3cccs3)no2)c1	.	.	.	.	.	.	.	.
C[C@H](O)[C@@H]1C(=O)N2CCc3c([nH]c4ccccc34)[C@@H]2C[C@@H]1N(C)C(=O)OCc1ccccc1	/	/	/	/	.	/	/	/
Cc1ccc(NC(=O)c2cnn(-c3ccccc3)c2C)cc1	.	.	.	.	.	.	.	.
O=C(NNC(=O)c1c(O)c2ccccc2[nH]c1=O)c1ccccc1Br	.	.	.	.	.	.	/	/
O=C(COc1ccccc1Cl)Nc1ccc(Cl)cn1	.	.	.	.	.	.	.	/
COC(=O)CCn1nnc(-c2ccc(C(C)C)cc2)n1	.	57	69	.	.	64	61	78
SMILES	NR2E3 ag-1	Gli-Sufu block	697 NFkB inh	NR2E3 ag-2	GalR3 antag	Jurkat NFkB inh	Jurkat NFkB conf	697 NFkB conf
O=C(Nc1nc2c(F)cccc2s1)c1ccco1	.	.	.	.	/	.	/	/
Nc1nc(Cl)nc2c1ncn2C1CC(O)C(CO)O1 (configuration not stated)	.	/	64.7	.	.	50.8	50.0	67.6
COc1ccc(O)c(C(=O)CC(=O)c2ccccc2)c1	/	/	.	.	/	.	.	.
COc1ccc(C2C(O)C(c3c[nH]c4ccccc34)=NN2C(=O)CCl)cc1 (configuration not stated)	.	86	97	.	.	100	.	.
COCc1cc(N2CCN(C(=O)OC(C)(C)C)C[C@H]2C)ccc1N1CCS(=O)(=O)CC1	/	/	/	/	.	/	/	/
O=C(N/N=C/c1ccc(F)cc1)c1cc(-c2ccc3c(c2)OCO3)n[nH]1	.	.	.	.	.	.	/	/
CC1CN/C(=C\C(=O)c2ccc(Cl)cc2)C(=O)N1 (configuration not stated)	.	.	.	.	.	.	.	.
Cc1ccc2c(c1)COc1c3ccc(C(=O)O)cc3nn1-2	.	/	76	.	.	93	68	.
Cn1c(N=Nc2ccccc2)nc2ccccc21	.	.	.	.	.	.	/	.
O=C(CCl)N1CCCC1c1ccc2c(c1)OCCO2 (configuration not stated)	.	.	52	.	.	85	78	67
O=C(CSc1nccc(=O)[nH]1)Nc1cc(C(F)(F)F)ccc1N1CCOCC1	.	.	.	.	.	.	/	/
C[C@@H]1C=CC(=O)O[C@@H]1c1ccc(C(F)(F)F)cc1	/	/	60	.	/	97	97	.
CCOC(=O)c1sc(NC(=O)c2cccs2)cc1C	.	.	.	.	.	.	.	/
O=C(CSc1nc2ccccc2n1-c1ccccc1)Nc1ncc(Cl)cc1Cl	.	.	.	.	.	.	/	.
COc1ccc(OC)c2nc(-c3ccc4c(c3)OCO4)ccc12	.	.	.	.	.	.	/	/
O=S1(=O)N[C@H](Cc2ccccc2)COc2cc(N3CCOCC3)ccc21	/	/	/	/	.	/	/	/
Cc1ccccc1-c1nc2cc(NC(=O)C3CC3)ccc2o1	.	.	.	.	.	.	.	.
C=CCn1c2ccccc2c(=O)c2cc(C#CC3(O)CCCCC3)ccc21	.	.	.	.	.	.	.	/
O=C(Nc1ccc(OC(=O)c2ccco2)cc1)c1ccco1	.	.	.	.	.	.	/	/
COc1cccc(-c2cc(C(=O)Nc3cccc(O)c3)no2)c1	.	.	.	.	.	.	.	/
Cc1ccc(C)c(CN2C(=O)c3ccccc3S(=O)c3ccc(C(=O)N4CCN(c5ccccn5)CC4)cc32)c1 (configuration not stated)	.	.	.	.	.	.	/	.
COc1ccc2cc(C(=O)CS(=O)(=O)c3ccc(Cl)cc3)c(=O)oc2c1	/	/	/	/	.	/	/	/
C#CC(=O)N(c1cccc(OC)c1)C(C(=O)NC1CCCC1)c1cccs1 (configuration not stated)	.	.	103.0	.	.	98.9	94.2	99.8
O=C(Nc1nc2cc3c(cc2s1)OCCO3)C1CCCCC1	.	.	.	/	.	.	.	.
Clc1ccc(-c2nnc(-c3ccccc3)o2)c(Cl)c1	.	.	.	.	.	.	.	/
COC(=O)c1cn[nH]c1NC(=S)Nc1ccc(C)cc1Cl	.	.	.	.	.	.	.	.
CN1/C(=C\C=[N+](C)c2ccccc2)C(C)(C)c2ccccc21	.	85	83	.	.	74	66	57
CC(C)(C)C(=O)/C(=C\c1ccc([N+](=O)[O-])cc1)n1cncn1	/	/	44.3	.	/	76.1	57.2	49.7
